Assay results as given in ChEMBL document CHEMBL1127752, “Synthesis and antitumor activity of novel mitomycin derivatives containing functional groups at the C-6-methyl position” (J Med Chem, 1994).

How the values were obtained:
[1] = test system: HeLa; assay: In vitro anticellular activity tested against HeLa S3 cells; assay type: functional, cell-based; conditions: Homo sapiens
Summary of the method: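 HeLa S3 cells seeded on day 0, then exposed to drug for 1 h on day 1; anticellular activity determined by a previously described method.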

[2] = test system: Mus musculus; assay: In vivo antitumor activity against lymphatic leukemia P388 cells resistant to mitomycin C (MMC) was measured as maximal increase in life span of the treated mice at optimal dose of 46 mg/kg; assay type: functional
[3] = test system: CCRF S-180; assay: Optimal dose towards sarcoma 180 cells, inoculated subcutaneously to the axillary region of ddY mice; assay type: functional, Mus musculus
Summary of the method: (§1)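 Sarcoma 180 cells implanted sc in the axillary region of ddY mice on day 0; compounds given iv on day 1. Tumor volume compared treated versus control (T/C). 50% growth-inhibitory dose calculated from the dose-response curve; optimal dose also recorded.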

[4] = test system: Mus musculus; assay: Effective dose that gave 50% inhibition of tumor growth was calculated towards sarcoma 180 cells which were inoculated subcutaneously to the axillary region of ddY mice; assay type: functional; conditions: Mus musculus, 180, sc; summary of the method: as §1
[5] = test system: Mus musculus; assay: In vivo antitumor activity against lymphatic leukemia P388 cells resistant to mitomycin C (MMC) was measured as maximal increase in life span of the treated mice at optimal dose of 3.1 mg/kg; assay type: functional
[6] = test system: Mus musculus; assay: In vivo antitumor activity against lymphatic leukemia P388 cells sensitive to mitomycin C (MMC) was measured as maximal increase in life span of the treated mice at optimal dose of 3.1 mg/kg; assay type: functional
[7] = test system: CCRF S-180; assay: Tumor volume of sarcoma 180 cells which were inoculated […] to the axillary region of ddY mice, after treatment; assay type: functional, Mus musculus
[8] = test system: Mus musculus; assay: In vivo antitumor activity against lymphatic leukemia P388 cells resistant to mitomycin C (MMC) was measured as maximal increase in life span of the treated mice at optimal dose of 1.6 mg/kg; assay type: functional
[9] = test system: Mus musculus; assay: In vivo antitumor activity against lymphatic leukemia P388 cells sensitive to mitomycin C (MMC) was measured as maximal increase in life span of the treated mice at optimal dose of 13 mg/kg; assay type: functional
[10] = test system: Mus musculus; assay: In vivo antitumor activity against lymphatic leukemia P388 cells resistant to mitomycin C (MMC) was measured as maximal increase in life span of the treated mice at optimal dose of 13 mg/kg; assay type: functional
[11] = test system: Mus musculus; assay: In vivo antitumor activity against lymphatic leukemia P388 cells resistant to mitomycin C (MMC) was measured as maximal increase in life span of the treated mice at optimal dose of 25 mg/kg; assay type: functional
[12] = test system: Mus musculus; assay: In vivo antitumor activity against lymphatic leukemia P388 cells sensitive to mitomycin C (MMC) was measured as maximal increase in life span of the treated mice at optimal dose of 50 mg/kg; assay type: functional
[13] = test system: Mus musculus; assay: In vivo antitumor activity against lymphatic leukemia P388 cells resistant to mitomycin C (MMC) was measured as maximal increase in life span of the treated mice at optimal dose of 50 mg/kg; assay type: functional
[14] = test system: Mus musculus; assay: In vivo antitumor activity against lymphatic leukemia P388 cells sensitive to mitomycin C (MMC) was measured as maximal increase in life span of the treated mice at optimal dose of 0.78 mg/kg; assay type: functional

Structure (SMILES)	IC50 [1] [nM]	further results
CO[C@@]12[C@H](COC(N)=O)C3=C(C(=O)C(C[S+]([O-])C(C)C)=C(N)C3=O)N1C[C@@H]1N[C@@H]12 (some centres undefined)	> 10000	–
CO[C@@]12[C@H](COC(N)=O)C3=C(C(=O)C(CSc4ccccc4O)=C(N)C3=O)N1C[C@@H]1N[C@@H]12	2200	ILS at 46 mg/kg [2]: > 67%; OD [3]: 46 mg/kg; ED50 [4]: 22 mg/kg
CO[C@@]12[C@H](COC(N)=O)C3=C(C(=O)C(CSC4=NCCS4)=C(N)C3=O)N1C[C@@H]1N[C@@H]12	820	ILS at 3.1 mg/kg [5]: 64%; ILS at 3.1 mg/kg [6]: 62%; OD [3]: 6.3 mg/kg; ED50 [4]: 5.9 mg/kg
CO[C@@]12[C@H](COC(N)=O)C3=C(C(=O)C(CSc4cccs4)=C(N)C3=O)N1C[C@@H]1N[C@@H]12	4900	ILS at 46 mg/kg [2]: > 56%; OD [3]: 46 mg/kg; ED50 [4]: 29 mg/kg
CO[C@@]12[C@H](COC(N)=O)C3=C(C(=O)C(CSC4OC(CO)C(O)C(O)C4O)=C(N)C3=O)N1C[C@@H]1N[C@@H]12 (some centres undefined)	82000	–
CO[C@@]12[C@H](COC(N)=O)C3=C(C(=O)C(CSc4ccccn4)=C(N)C3=O)N1C[C@@H]1N[C@@H]12	1800	–
CO[C@@]12[C@H](COC(N)=O)C3=C(C(=O)C(CSc4ncc[nH]4)=C(N)C3=O)N1C[C@@H]1N[C@@H]12	92000	–
CO[C@@]12[C@H](COC(N)=O)C3=C(C(=O)C4=C(NCCSC4)C3=O)N1C[C@@H]1N[C@@H]12	1300	–
CO[C@@]12[C@H](COC(N)=O)C3=C(C(=O)C(CO)=C(N)C3=O)N1C[C@@H]1N[C@@H]12	> 29000	–
COC(=O)CCSCC1=C(N)C(=O)C2=C(C1=O)N1C[C@@H]3N[C@@H]3[C@]1(OC)[C@@H]2COC(N)=O	970	ILS at 3.1 mg/kg [6]: 69%; OD [3]: 3.1 mg/kg; T/C [7]: 0.63 min
CO[C@@]12[C@H](COC(N)=O)C3=C(C(=O)C(CSc4ccccc4Cl)=C(N)C3=O)N1C[C@@H]1N[C@@H]12	7300	–
CO[C@@]12[C@H](COC(N)=O)C3=C(C(=O)C(CSCC4CC4)=C(N)C3=O)N1C[C@@H]1N[C@@H]12	1100	ILS at 1.6 mg/kg [8]: > 115%; ILS at 13 mg/kg [9]: 43%; OD [3]: 25 mg/kg; ED50 [4]: 13 mg/kg
CCSCC1=C(N)C(=O)C2=C(C1=O)N1C[C@@H]3N[C@@H]3[C@]1(OC)[C@@H]2COC(N)=O	2200	–
COCC1=C(N)C(=O)C2=C(C1=O)N1CC3C(N3C)[C@]1(OC)[C@@H]2COC(N)=O (some centres undefined)	> 100000	–
CO[C@@]12[C@H](COC(N)=O)C3=C(C(=O)C(CSc4nccn4C)=C(N)C3=O)N1C[C@@H]1N[C@@H]12	760	–
CO[C@@]12[C@H](COC(N)=O)C3=C(C(=O)C(CSc4nnnn4C)=C(N)C3=O)N1C[C@@H]1N[C@@H]12	120	–
CO[C@@]12[C@H](COC(N)=O)C3=C(C(=O)C(COCc4ccccc4)=C(N)C3=O)N1C[C@@H]1N[C@@H]12	5500	–
CO[C@@]12[C@H](COC(N)=O)C3=C(C(=O)C(CSc4nnnn4-c4ccccc4)=C(N)C3=O)N1C[C@@H]1N[C@@H]12	270	–
CCCCCCCCCCCCSCC1=C(N)C(=O)C2=C(C1=O)N1C[C@@H]3N[C@@H]3[C@]1(OC)[C@@H]2COC(N)=O	5500	–
COC1=C(C)C(=O)C2=C(C1=O)[C@@H](COC(N)=O)[C@@]1(OC)[C@H]3N[C@H]3CN21 [MITOMYCIN A]	2.4	–
CO[C@@]12[C@H](COC(N)=O)C3=C(C(=O)C(CSc4nc5ccccc5o4)=C(N)C3=O)N1C[C@@H]1N[C@@H]12	5100	–
CO[C@@]12[C@H](COC(N)=O)C3=C(C(=O)C(CSc4ccc(O)cc4)=C(N)C3=O)N1C[C@@H]1N[C@@H]12	116000	–
CO[C@@]12[C@H](COC(N)=O)C3=C(C(=O)C(CSCc4ccccc4)=C(N)C3=O)N1C[C@@H]1N[C@@H]12	2200	–
COCC1=C(OC)C(=O)C2=C(C1=O)N1CC3NC3[C@]1(OC)[C@@H]2COC(N)=O (some centres undefined)	120	–

Structure (SMILES)	IC50 [1] [nM]	further results
CCCCOCC1=C(N)C(=O)C2=C(C1=O)N1C[C@@H]3N[C@@H]3[C@]1(OC)[C@@H]2COC(N)=O	19000	–
COCC1=C(N)C(=O)C2=C(C1=O)N1C[C@H]3[C@H](N3C)[C@]1(O)[C@H]2COC(N)=O (some centres undefined)	> 82000	–
CO[C@@]12[C@H](COC(N)=O)C3=C(C(=O)C(CSc4nnc(C)s4)=C(N)C3=O)N1C[C@@H]1N[C@@H]12	1100	–
CO[C@@]12[C@H](COC(N)=O)C3=C(C(=O)C(CSc4ncccc4O)=C(N)C3=O)N1C[C@@H]1N[C@@H]12	190	ILS at 3.1 mg/kg [5]: 26%; ILS at 3.1 mg/kg [6]: 49%; OD [3]: 6.3 mg/kg; ED50 [4]: 3.7 mg/kg
CO[C@@]12[C@H](COC(N)=O)C3=C(C(=O)C(CSC4OC(COC(C)=O)C(OC(C)=O)C(OC(C)=O)C4OC(C)=O)=C(N)C3=O)N1C[C@@H]1N[C@@H]12 (some centres undefined)	1100	ILS at 13 mg/kg [9]: 58%; ILS at 13 mg/kg [10]: > 143%; OD [3]: 25 mg/kg; ED50 [4]: 24 mg/kg
CO[C@@]12[C@H](COC(N)=O)C3=C(C(=O)C(CSCCO)=C(N)C3=O)N1C[C@@H]1N[C@@H]12	> 100000	–
CO[C@@]12[C@H](COC(N)=O)C3=C(C(=O)C4=C(Nc5ccccc5SC4)C3=O)N1C[C@@H]1N[C@@H]12	310	ILS at 25 mg/kg [11]: 48%; ILS at 13 mg/kg [9]: 36%; OD [3]: 100 mg/kg; ED50 [4]: 35 mg/kg
CO[C@@]12[C@H](COC(N)=O)C3=C(C(=O)C(CSc4ccccc4Br)=C(N)C3=O)N1C[C@@H]1N[C@@H]12	48000	–
CO[C@@]12[C@H](COC(N)=O)C3=C(C(=O)C(CSC(C)C)=C(N)C3=O)N1C[C@@H]1N[C@@H]12	5400	ILS at 50 mg/kg [12]: 58%; ILS at 25 mg/kg [11]: 30%; OD [3]: 25 mg/kg; ED50 [4]: 8.4 mg/kg
C=CCOCC1=C(N)C(=O)C2=C(C1=O)N1C[C@@H]3N[C@@H]3[C@]1(OC)[C@@H]2COC(N)=O	5500	–
CO[C@@]12[C@H](COC(N)=O)C3=C(C(=O)C(CSCC(O)CO)=C(N)C3=O)N1C[C@@H]1N[C@@H]12 (some centres undefined)	> 100000	–
CO[C@@]12[C@H](COC(N)=O)C3=C(C(=O)C(CSc4nc5ccccc5s4)=C(N)C3=O)N1C[C@@H]1N[C@@H]12	700	ILS at 50 mg/kg [13]: 57%; ILS at 13 mg/kg [9]: 40%; OD [3]: 50 mg/kg; ED50 [4]: 36 mg/kg
CO[C@@]12[C@H](COC(N)=O)C3=C(C(=O)C(CSc4ncccn4)=C(N)C3=O)N1C[C@@H]1N[C@@H]12	950	ILS at 1.6 mg/kg [8]: > 92%; OD [3]: 13 mg/kg; ILS at 0.78 mg/kg [14]: 58%; ED50 [4]: 8.9 mg/kg
CO[C@@]12[C@H](COC(N)=O)C3=C(C(=O)C(CS(=O)(=O)C(C)C)=C(N)C3=O)N1C[C@@H]1N[C@@H]12	> 10000	–
CO[C@@]12[C@H](COC(N)=O)C3=C(C(=O)C(CSc4nc(C)cc(C)n4)=C(N)C3=O)N1C[C@@H]1N[C@@H]12	1100	ILS at 3.1 mg/kg [6]: 50%; OD [3]: 6.3 mg/kg
CO[C@@]12[C@H](COC(N)=O)C3=C(C(=O)C(CSc4ccc(Cl)cc4)=C(N)C3=O)N1C[C@@H]1N[C@@H]12	53000	–
CO[C@@]12[C@H](COC(N)=O)C3=C(C(=O)C(CSc4ccccc4C(C)C)=C(N)C3=O)N1C[C@@H]1N[C@@H]12	27000	–
COc1ccc(SCC2=C(N)C(=O)C3=C(C2=O)N2C[C@@H]4N[C@@H]4[C@]2(OC)[C@@H]3COC(N)=O)cc1	14000	–
CCCOCC1=C(N)C(=O)C2=C(C1=O)N1C[C@@H]3N[C@@H]3[C@]1(OC)[C@@H]2COC(N)=O	5300	–
COCC1=C(N)C(=O)C2=C(C1=O)N1CC3NC3[C@]1(OC)[C@@H]2COC(N)=O (some centres undefined)	2600	–
CO[C@@]12[C@H](COC(N)=O)C3=C(C(=O)C(CSc4ccc([N+](=O)[O-])cc4)=C(N)C3=O)N1C[C@@H]1N[C@@H]12	780	–
COc1ccccc1SCC1=C(N)C(=O)C2=C(C1=O)N1C[C@@H]3N[C@@H]3[C@]1(OC)[C@@H]2COC(N)=O	2300	–
CO[C@@]12[C@H](COC(N)=O)C3=C(C(=O)C(CSc4ccccc4)=C(N)C3=O)N1C[C@@H]1N[C@@H]12	1000	ILS at 50 mg/kg [12]: 45%; OD [3]: 22 mg/kg; ED50 [4]: 6.1 mg/kg
CO[C@@]12[C@H](COC(N)=O)C3=C(C(=O)C(CSc4nc[nH]n4)=C(N)C3=O)N1C[C@@H]1N[C@@H]12	6800	–
